Values after ≈ are worked out from the molar mass of the structure shown. Active and inactive are the calls of the source. No cut-off for these calls is given here.
What was measured:
[1] = Chemical stability of the compound in water assessed as half life by HPLC analysis; type: physicochemical
[2] = Permeability of the compound measured on donor plate of PAMPA membrane at 50 uM after 5 hrs by HPLC analysis; type: ADME
Procedure, shortened: (§1)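 Precoated PVDF PAMPA plate warmed to room temperature for 30 min. Donor held 50 μM compound in PBS with 5% DMSO; acceptor held PBS. Assembly incubated at room temperature for 1 and 5 h. Donor and acceptor aliquots analysed by HPLC; distribution given as percentage of integrated peak area.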

[3] = Permeability of the compound measured on acceptor plate of PAMPA membrane at 50 uM after 1 hr by HPLC analysis; type: ADME; procedure, shortened: as §1
[4] = Permeability of the compound measured on donor plate of PAMPA membrane at 50 uM after 1 hr by HPLC analysis; type: ADME; procedure, shortened: as §1
[5] = Chemical stability of the compound in PBS buffer at pH 7.4 assessed as half life by HPLC analysis; type: physicochemical
Procedure, shortened: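 Compound at 50 μM in PBS pH 7.4 at 37 °C, no stabilizer. Aliquots taken at 0–360 min and analysed by C-18 reverse-phase HPLC with UV detection at 340 nm and an acetonitrile/0.1% formic acid gradient. Half-life derived from the time course.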

[6] = Half life in blood of cancer patient at 400 mg/kg, iv by HPLC analysis; type: ADME, organism-based; set-up: dose 400 mg/kg, route intravenous; conditions: human
[7] = Solubility of the compound in DMEM media assessed as forward light scattering by compound by microplate neplhelometric analysis; type: physicochemical; conditions: DMEM medium
Procedure, shortened: (§2)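 Stocks in DMSO diluted to final 5–500 μM in DMEM, with or without FBS, at 1% DMSO. Forward light scattering measured by laser microplate nephelometry; solubility limit taken from the onset of scattering.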

[8] = Aqueous solubility of the compound in PBS assessed as forward light scattering by compound by microplate neplhelometric analysis; type: physicochemical
Procedure, shortened: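 Nephelometric solubility. DMSO stocks diluted in PBS (pH 7.4), 1% DMSO final, to 5–500 μM. Forward light scattering read in microplates to find the highest concentration free of scatter.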

[9] = Permeability of the compound measured on acceptor plate of PAMPA membrane at 50 uM after 5 hrs by HPLC analysis; type: ADME; procedure, shortened: as §1
[10] = Chemical stability of the compound in cell-free DMEM culture media assessed as half life by HPLC analysis in presence of FBS; type: physicochemical; conditions: cell-free DMEM culture medium with FBS
Procedure, shortened: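 50 μM in FBS-supplemented DMEM, diluted from 10 mM DMSO stock, no ascorbic acid, cell-free, 37 °C and 5% CO₂. Media sampled at time points up to 24 h and stored at −80 °C. Half-life determined by HPLC.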

[11] = Chemical stability of the compound in buffer at pH 2 assessed as half life by HPLC analysis; type: physicochemical
Procedure, shortened: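 Compound incubated in pH 2.0 buffer without antioxidant stabiliser. Remaining parent followed by HPLC to derive the half-life.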

[12] = Solubility of the compound in cell-free DMEM media assessed as forward light scattering by compound by microplate neplhelometric analysis in presence of FBS; type: physicochemical; conditions: cell-free DMEM medium with FBS; procedure, shortened: as §2
MCF7 [13] = assay: Antiproliferative activity against human MCF7 cells after 24 hrs by MTT assay; type: functional, cell-based; conditions: MCF7, 24 h
Procedure, shortened: (§3)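 Cells seeded at 5 × 10³ per well in complete DMEM and grown 1 day at 37 °C, 5% CO₂. Compounds in DMSO diluted to 0.1–50 μM in medium, no ascorbic acid added. […] Each experiment run in triplicate and repeated three times.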

HCT-116 [14] = assay: Cellular uptake in human HCT116 cells assessed a bright fluorescence light at 5 uM after 1 hr by fluorescence microscopic analysis; type: ADME, cell-based; conditions: hct-116, 1 h
MCF7 [15] = assay: Cellular uptake in human MCF7 cells assessed as compound remaining in cell lysates at 10 uM after 12 hr by HPLC-mass spectrophotometric analysis; type: ADME, cell-based, Lysate; conditions: mcf7, 12 h
Procedure, shortened: (§4)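 Cells (MCF-7 or Huh-7) seeded at 10⁵ cells/well and grown 24 h (37 °C, 5% CO₂), then exposed to 10 μM compound. Media and washed, trypsinised, sonicated and filtered lysates analysed by HPLC at 1 and 12 h. Peaks collected and identified by MALDI-TOF MS; content given as percentage of integrated HPLC peak area.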

DU-145 = assay: Antiproliferative activity against human DU145 cells after 24 hrs by MTT assay; type: functional, cell-based; conditions: DU-145, 24 h; procedure, shortened: as §3
MCF7 [16] = assay: Cellular uptake in human MCF7 cells assessed as compound remaining in culture media at 10 uM after 1 hr by HPLC-mass spectrophotometric analysis; type: ADME, cell-based; conditions: mcf7, 1 h; procedure, shortened: as §4
MCF7 [17] = assay: Cell cycle arrest in human MCF7 cells assessed as increase in apoptotic cells in sub-G1 phase at 30 uM after 14 hrs by propidium iodide staining based flow cytometric analysis relative to quercetin; type: functional
HCT-116 [18] = assay: Antiproliferative activity against human HCT116 cells after 24 hrs by MTT assay; type: functional, cell-based; conditions: HCT-116, 24 h; procedure, shortened: as §3
MCF7 [19] = assay: Cellular uptake in human MCF7 cells assessed as compound remaining in cell lysates at 10 uM after 1 hr by HPLC-mass spectrophotometric analysis; type: ADME, cell-based, Lysate; conditions: mcf7, 1 h; procedure, shortened: as §4
MCF7 [20] = assay: Cellular uptake in human MCF7 cells assessed as compound remaining in culture media at 10 uM after 12 hrs by HPLC-mass spectrophotometric analysis; type: ADME, cell-based; conditions: mcf7, 12 h; procedure, shortened: as §4
Huh-7 [21] = assay: Cellular uptake in human HuH7 cells assessed as compound remaining in culture media at 10 uM after 1 hrs by HPLC-mass spectrophotometric analysis; type: ADME, cell-based; conditions: huh-7, 1 h
MCF7 [22] = assay: Cell cycle arrest in human MCF7 cells assessed as decrease in accumulation at G0/G1 phase at 30 uM after 12 hrs by propidium iodide staining based flow cytometric analysis relative to quercetin; type: functional; set-up: scale not given: the % may be the effect or the level left
Procedure, shortened: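 MCF-7 cells seeded in 35 mm dishes at 10⁵ cells and grown 12 h at 37 °C, 5% CO₂. Treated 12 h with conjugate at 30 μM, quercetin or 1% DMSO control. Propidium iodide staining, flow cytometry, percentage of cells in each phase.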

Huh-7 [23] = assay: Cellular uptake in human HuH7 cells assessed as compound remaining in cell lysate at 10 uM after 1 hr by HPLC-mass spectrophotometric analysis; type: ADME, cell-based; conditions: huh-7, 1 h
HS27 = assay: Antiproliferative activity against human HS27 cells after 24 hrs by MTT assay; type: cell-based; conditions: HS27, 24 h; procedure, shortened: as §3
HCT-116 [24] = assay: Antiproliferative activity against human HCT116 cells after 24 hrs by MTT assay in presence of antioxidative stabilizer ascorbic acid; type: functional, cell-based
Procedure, shortened: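 HCT116 cells seeded at 5 × 10³ cells/well in complete DMEM and grown 1 day (37 °C, 5% CO₂). Compounds were dissolved in DMSO and diluted to 0.1–50 μM in medium containing ascorbic acid. Viability read by MTT after 24 h; triplicate wells, three independent repeats.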

HCT-116 [25] = assay: Cellular uptake in human HCT116 cells assessed a bright fluorescence light at 5 uM after 12 hrs by fluorescence microscopic analysis; type: ADME, cell-based; conditions: hct-116, 12 h
MCF7 [26] = assay: Cell cycle arrest in human MCF7 cells assessed as increase in accumulation at S phase at 30 uM after 14 hrs by propidium iodide staining based flow cytometric analysis relative to quercetin; type: functional
HCT-116 [27] = assay: Cellular uptake in human HCT116 cells assessed a bright fluorescence light at 5 uM after 12 hr by fluorescence microscopic analysis in presence of […]; type: ADME, cell-based; conditions: hct-116, 12 h
HCT-116 [28] = assay: Cellular uptake in human HCT116 cells assessed a bright fluorescence light at 5 uM after 12 hr by fluorescence microscopic analysis in presence of P-glycoprotein inhibitor verapamil; type: ADME, cell-based; conditions: hct-116, 12 h
MCF7 [29] = assay: Cellular uptake in human MCF7 cells assessed as formation of methylated quercetin in cell lysates at 10 uM after 12 hrs by HPLC-mass spectrophotometric analysis; conditions: mcf7, 12 h
MCF7 [30] = assay: Cellular uptake in human MCF7 cells assessed as formation of quercetin sulphate in cell lysates at 10 uM after 12 hrs by HPLC-mass spectrophotometric analysis; conditions: mcf7, 12 h
MCF7 [31] = assay: Cellular uptake in human MCF7 cells assessed as formation of quercetin glucuronide in cell lysates at 10 uM after 12 hrs by HPLC-mass spectrophotometric analysis; conditions: mcf7, 12 h
MCF7 [32] = assay: Cell cycle arrest in human MCF7 cells assessed as increase in accumulation at S phase at 50 uM after 14 hrs by propidium iodide staining based flow cytometric analysis relative to untreated control; type: functional
Huh-7 [33] = assay: Cellular uptake in human HuH7 cells assessed as quercetin-sulphate accumulation at 10 uM after 12 hrs by HPLC-mass spectrophotometric analysis; type: ADME, cell-based; conditions: huh-7, 12 h; procedure, shortened: as §4
MCF7 [34] = assay: Cellular uptake in human MCF7 cells assessed as formation of oxidised quercetin in cell lysates at 10 uM after 12 hrs by HPLC-mass spectrophotometric analysis; conditions: mcf7, 12 h
Huh-7 [35] = assay: Cellular uptake in human HuH7 cells assessed as intracellular accumulation at 10 uM after 12 hrs by HPLC-mass spectrophotometric analysis; type: ADME, cell-based; conditions: huh-7, 12 h; procedure, shortened: as §4
Huh-7 [36] = assay: Cellular uptake in human HuH7 cells assessed as methyl-quercetin accumulation at 10 uM after 12 hrs by HPLC-mass spectrophotometric analysis; type: ADME, cell-based; conditions: huh-7, 12 h; procedure, shortened: as §4
MCF7 [37] = assay: Cell cycle arrest in human MCF7 cells assessed as decrease in accumulation at G0/G1 phase at 50 uM after 12 hrs by propidium iodide staining based flow cytometric analysis relative to untreated control; type: functional; set-up: scale not given: the % may be the effect or the level left

Structure (SMILES) | permeability [2] [%] | permeability [3] [%] | permeability [4] [%] | half-life [5] [h] | solubility kinetic [7] [µM] | solubility kinetic [8] [µM] | permeability [9] [%] | half-life [10] [h] | half-life [11] [h] | solubility kinetic [12] [µM] | EC50 (MCF7 [13]) [µM] | Drug uptake (HCT-116 [14]) | Drug uptake (MCF7 [15]) [%] | EC50 (DU-145) [µM] | Drug uptake (MCF7 [16]) [%] | EC50 (HCT-116 [18]) [µM] | Drug uptake (MCF7 [19]) [%] | Drug uptake (MCF7 [20]) [%] | EC50 (HS27) [µM] | Drug uptake (HCT-116 [25]) | further results
O=C(O)CNC(=O)Oc1cc(-c2oc3cc(O)cc(O)c3c(=O)c2O)ccc1O [QC-12] | 18 | 55 | 6 | 10 | > 400 | > 400 | 40 | 0.8 | 3 | > 400 |  |  |  |  |  |  |  |  |  |  | half-life [1]: 16.9 h; half-life [6]: 0.39 h
CC(C)(C)C(=O)OCOc1cc(O)c2c(=O)c(O)c(-c3ccc(O)c(O)c3)oc2c1 |  |  |  | > 72 | 50 (≈ 20.8 µg/mL) | 5 (≈ 2.08 µg/mL) |  | 4 | 7 | 200 | 20 | Active | 4 | 10 | 62 | 36 | 21 | 12 | > 100 | Active | Activity (MCF7 [17]): Active; Drug uptake (Huh-7 [21]): Active; Activity (MCF7 [22]): 10%; Drug uptake (Huh-7 [23]): Active; Activity (HCT-116 [24]): Active; Activity (MCF7 [26]): 120%
CC(C)(C)C(=O)OCOc1c(-c2ccc(O)c(O)c2)oc2cc(O)cc(O)c2c1=O | 74 | 0 | 87 | > 72 | 100 (≈ 41.6 µg/mL) | 100 (≈ 41.6 µg/mL) | 0 | 52 | 20 | > 400 | > 100 | Not Active |  | > 100 |  | > 100 |  |  | > 100 | Not Active | Drug uptake (HCT-116 [27]): Not Active; Drug uptake (HCT-116 [28]): Not Active
O=c1c(O)c(-c2ccc(O)c(O)c2)oc2cc(O)cc(O)c12 [QUERCETIN] | 8 | 16 | 45 | 10 |  | 100 (≈ 30.2 µg/mL) | 6 | < 0.5 | 7 |  | > 100 | Active | 17 | > 100 | 5 | > 100 | 7 | 5 | > 100 | Not Active | Drug uptake (MCF7 [29]): Active; Drug uptake (MCF7 [30]): Active; Drug uptake (MCF7 [31]): Active; Activity (MCF7 [32]): 78%; Drug uptake (Huh-7 [33]): < 5%; Drug uptake (MCF7 [34]): Active; Drug uptake (Huh-7 [35]): Not Active; Drug uptake (Huh-7 [36]): < 5%; Activity (MCF7 [37]): 21%; Activity (HCT-116 [24]): inactive

Reference: ChEMBL document CHEMBL1800065, “Enhanced stability and intracellular accumulation of quercetin by protection of the chemically or metabolically susceptible hydroxyl groups with a pivaloxymethyl (POM) promoiety” (J Med Chem, 2010)
